{"data": "Measured values of several laboratories", "target": "Mitogen-activated protein kinase kinase kinase 7 (MAP3K7, Homo sapiens, UniProt O43318)", "Sequence (O43318 1-606, as in one of the studies)": "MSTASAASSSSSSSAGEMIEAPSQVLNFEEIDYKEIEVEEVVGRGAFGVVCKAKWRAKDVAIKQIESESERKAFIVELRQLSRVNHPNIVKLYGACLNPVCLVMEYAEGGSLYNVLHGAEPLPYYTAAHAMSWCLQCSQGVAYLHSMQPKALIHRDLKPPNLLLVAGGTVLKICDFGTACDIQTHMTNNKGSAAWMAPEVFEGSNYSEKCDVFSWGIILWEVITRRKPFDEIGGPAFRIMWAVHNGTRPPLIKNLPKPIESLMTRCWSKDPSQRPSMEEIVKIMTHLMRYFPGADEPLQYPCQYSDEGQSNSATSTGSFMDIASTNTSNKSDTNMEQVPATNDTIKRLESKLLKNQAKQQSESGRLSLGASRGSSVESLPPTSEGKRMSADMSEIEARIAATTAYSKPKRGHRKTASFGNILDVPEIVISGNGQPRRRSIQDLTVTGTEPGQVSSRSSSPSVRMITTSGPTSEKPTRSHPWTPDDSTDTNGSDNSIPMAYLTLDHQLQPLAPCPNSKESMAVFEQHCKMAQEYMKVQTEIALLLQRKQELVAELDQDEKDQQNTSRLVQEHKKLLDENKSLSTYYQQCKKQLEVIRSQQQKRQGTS"}
{"SMILES": "CCCCC(=O)Nc1ccc(-c2ccc3ncn(CCC)c(=O)c3c2)cn1", "assay": "binding, competition with immobilised ligand", "conditions": "0.5 µM", "measurement": "remaining binding", "result": "87%"}
{"SMILES": "C[C@H]1CC[C@H](n2c3cnccc3c3cnc(Nc4ccc5c(n4)CCN(C(=O)CO)C5)nc32)CC1", "assay": "binding, competition with immobilised ligand", "conditions": "1 µM", "measurement": "remaining binding", "result": "47%"}
{"SMILES": "CS(=O)(=O)c1ccccc1Nc1nc(Nc2ccnc(CO)c2)ncc1Cl", "assay": "enzyme activity, inhibitor", "conditions": "1 µM", "measurement": "remaining activity", "result": "70.7%"}
{"SMILES": "Cc1cc(O)c(-c2ccc([C@@H](C)CN(C)C)cc2)c2c1[nH]c(=O)c1sccc12", "assay": "enzyme activity, inhibitor", "conditions": "0.1 µM", "measurement": "inhibition", "result": "-18.1%"}
{"SMILES": "CC#CC(=O)N1CCC[C@H]1c1nc(-c2ccc(C(=O)Nc3ccccn3)cc2)c2c(N)nccn12", "assay": "enzyme activity, inhibitor", "conditions": "1 µM", "measurement": "inhibition", "result": "12%"}
{"SMILES": "CS(=O)(=NC#N)c1ccccc1Nc1nc(Nc2ccc(CO)nc2)ncc1Cl (centres unmarked)", "assay": "enzyme activity, inhibitor", "conditions": "1 µM", "measurement": "remaining activity", "result": "55.8%"}
{"SMILES": "CN1CCN(C(=O)c2ccc(NC(=O)Nc3ccc(N(C)c4ccnc(Nc5ccc(CS(C)(=O)=O)cc5)n4)cc3)cc2)CC1", "assay": "binding, competition with immobilised ligand", "conditions": "1 µM", "measurement": "remaining binding", "result": "25%"}
{"SMILES": "C=CC(=O)N1CCC([C@@H]2CCNc3c(C(N)=O)c(-c4ccc(Oc5ccccc5)cc4)nn32)CC1", "assay": "enzyme activity, inhibitor", "conditions": "1 µM", "measurement": "inhibition", "result": "19%"}
